The T/C is the result in the treated group divided by that in the control group, in per cent. One may read the inhibition as the share of the control response that was lost under treatment. Low values mean little suppression, high ones strong suppression.

Each structure is given as a SMILES string.

This is an account of results in ChEMBL document CHEMBL1123345, “2-Alkyl-substituted 1,1-bis(4-acetoxyphenyl)-2-phenylethenes. Estrogen receptor affinity, estrogenic and antiestrogenic properties, and mammary tumor inhibiting activity” (1986).

For assay [1], the target named is T1, Estrogen receptor (Mus musculus) (UniProt O08537+P19785). In words: Estrogenic effect in uterotrophic assay in immature mice at 1 ug dose. The assay is classed as functional. The method, boiled down:
(§1)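 Immature female NMRI mice (10–12 g, 20 days old, 10 per group) injected sc daily for 3 days with compound in olive oil (0.1 mL/mouse), dose per animal per day. Uteri removed 24 h after last dose, Bouin-fixed, dried, weighed. Effect = uterus dry weight (mg)/body weight (g) × 100. Activity = (E_T − E_V)/(E_S − E_V) × 100, with estrone 0.4 μg standard as 100%.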

For assay [2], the target named is T1, Estrogen receptor (Mus musculus). The experiment in a line: In vivo inhibition of uterine growth in hormone-dependent MXT mammary tumor bearing mice. The class given is functional, organism-based. A digest of the protocol: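 MXT tumor-bearing BDF1 mice dosed sc 3 times weekly for 6 weeks in olive oil at doses equimolar to 3 × 8 mg/kg per week. Uterotrophic effect measured at end of therapy. T/C % = treated/solvent-control uterotrophic effect × 100, mean of 10 animals. U test (Wilcoxon, Mann, Whitney), α ≤ 0.05.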

Assay [3] shares this target. The experiment in a line: Estrogenic effect in uterotrophic assay in immature mice at 25 ug dose. The class given is functional. The method, boiled down: as §1
Assay [4] shares this target. In words: Anti-estrogenic effect in uterotrophic assay in immature mice at 1.0 ug dose. The class given is functional. The method, boiled down:
(§2)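 Immature female NMRI mice (10–12 g, 20 days old, 10 per group) given test compound sc daily for 3 days in olive oil (0.1 mL/mouse), dose per animal per day, with estrone stimulating uterine growth. Uteri removed 24 h after last injection, Bouin-fixed, dried and weighed. Read-out is % inhibition of estrone-stimulated uterine growth.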

The subject of assay [5] is Mus musculus. The experiment in a line: In vivo inhibition of hormone-dependent MXT mammary tumor in mice. The class given is functional. A digest of the protocol: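 BDF1 mice bearing transplanted hormone-dependent MXT mammary tumor (line 3.2). From day 1 after transplantation, compounds given sc 3 times weekly in olive oil (0.1 mL/mouse) for 6 weeks, at doses equimolar to 3 × 8 mg/kg per week. Tumors excised, washed in 0.9% NaCl, blotted, weighed. T/C % = treated/solvent-control tumor weight × 100, mean of 10 animals. Mann–Whitney–Wilcoxon U test, α ≤ 0.05.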

Assay [6] concerns the target T1, Estrogen receptor (Mus musculus). The experiment in a line: Anti-estrogenic effect in uterotrophic assay in immature mice at 5 ug dose. The class given is functional. A digest of the protocol: as §2
The target is the same in assay [7]. The experiment in a line: Estrogenic effect in uterotrophic assay in immature mice at 100 ug dose. The class given is functional. A digest of the protocol: as §1
For assay [8] the target is unchanged. In words: Estrogenic effect in uterotrophic assay in immature mice at 5 ug dose. The assay is classed as functional. The method, boiled down: as §1
Assay [9] shares this target. In words: Anti-estrogenic effect in uterotrophic assay in immature mice at 25 ug dose. The assay is classed as functional. The method, boiled down:
as §2

T1 sequence (O08537 whole entry, looked up): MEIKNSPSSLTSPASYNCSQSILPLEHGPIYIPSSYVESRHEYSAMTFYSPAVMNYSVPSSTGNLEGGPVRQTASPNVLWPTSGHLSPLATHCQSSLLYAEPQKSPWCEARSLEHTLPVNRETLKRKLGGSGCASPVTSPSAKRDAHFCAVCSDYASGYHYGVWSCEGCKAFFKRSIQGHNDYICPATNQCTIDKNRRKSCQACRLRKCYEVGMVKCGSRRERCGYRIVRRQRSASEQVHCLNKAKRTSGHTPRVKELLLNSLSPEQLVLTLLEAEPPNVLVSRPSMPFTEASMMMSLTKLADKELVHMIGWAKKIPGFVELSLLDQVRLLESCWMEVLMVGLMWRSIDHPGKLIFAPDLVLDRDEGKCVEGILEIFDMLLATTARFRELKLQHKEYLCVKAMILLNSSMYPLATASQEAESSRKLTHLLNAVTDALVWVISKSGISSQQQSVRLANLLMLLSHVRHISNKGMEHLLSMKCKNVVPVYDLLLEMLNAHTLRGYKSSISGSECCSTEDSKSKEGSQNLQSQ
T1 sequence (P19785 whole entry, looked up): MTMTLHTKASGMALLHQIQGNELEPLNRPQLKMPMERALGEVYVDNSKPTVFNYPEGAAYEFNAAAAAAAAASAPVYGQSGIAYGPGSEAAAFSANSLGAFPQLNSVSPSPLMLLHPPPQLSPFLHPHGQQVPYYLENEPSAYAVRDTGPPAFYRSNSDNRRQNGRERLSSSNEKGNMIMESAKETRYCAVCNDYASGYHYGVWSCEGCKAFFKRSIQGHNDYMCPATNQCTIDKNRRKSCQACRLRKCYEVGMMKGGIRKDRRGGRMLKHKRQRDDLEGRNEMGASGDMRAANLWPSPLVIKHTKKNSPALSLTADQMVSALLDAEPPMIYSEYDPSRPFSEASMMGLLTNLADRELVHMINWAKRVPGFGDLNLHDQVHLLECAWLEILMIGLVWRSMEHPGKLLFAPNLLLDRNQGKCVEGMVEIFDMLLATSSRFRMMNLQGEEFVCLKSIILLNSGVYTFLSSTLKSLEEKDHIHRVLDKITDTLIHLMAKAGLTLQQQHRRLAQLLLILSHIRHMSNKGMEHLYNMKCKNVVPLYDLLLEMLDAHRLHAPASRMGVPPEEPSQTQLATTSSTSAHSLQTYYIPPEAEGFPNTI

`CC(=O)Oc1ccc(C(=C(c2ccccc2)C(C)C)c2ccc(OC(C)=O)cc2)cc1`: the Activity in assay [1] turned out to be 60; in assay [3], 100; in assay [7], 117; in assay [8], 87. Further, the T/C turned out to be 128% in assay [2] and 0.2% in assay [5]. In addition, the inhibition in [4] and in assay [6] was 0% in each case.

Turning to `CC(=O)Oc1ccc(C(=Cc2ccccc2)c2ccc(OC(C)=O)cc2)cc1`, the Activity was 11 in assay [1], 99 in assay [3], 116 in assay [7] and 13 in assay [8]. The T/C in [2] is 54.8%; in [5] it was 64.3%. Moreover, the inhibition in assay [4] is 26%; in assay [6] it was 0%.

With `CC/C(=C(\c1ccccc1)c1ccc(OCCN(C)C)cc1)c1ccccc1` [TAMOXIFEN], in [5], the T/C was found to be 9.8%.

With `CCCC(=C(c1ccc(OC(C)=O)cc1)c1ccc(OC(C)=O)cc1)c1ccccc1`, the Activity came out at 31 in [1], 90 in assay [3], 114 in assay [7] and 42 in assay [8]. Further, the T/C in assay [2] amounted to 93.3%; in assay [5], 61.1%. Further, the inhibition in [4] was 19%; in assay [6], 0%.

Consider `CCC(c1ccccc1)C(c1ccc(OC(C)=O)cc1)c1ccc(OC(C)=O)cc1` (stereo not drawn), for which the Activity was found to be 17 in assay [1], 79 in assay [3], 83 in [7] and 42 in assay [8]. Besides, the T/C in assay [2] amounted to 73.7%; in assay [5], 69.1%. For the same molecule, the inhibition in [4] is 27%; in assay [6] it was 0%.

On to `CCC(=C(c1ccc(OC(C)=O)cc1)c1ccc(OC(C)=O)cc1)c1ccccc1`, for which the Activity in assay [1] turned out to be 37; in assay [3] it was 98; in assay [7] it was 107; in assay [8], 72. In addition, the T/C in assay [2] was determined as 124%; in assay [5], 0.4%. Moreover, the inhibition in [4] and in [6] was 0% throughout.

Consider `CC(=O)Oc1ccc(C(=C(CC(F)(F)F)c2ccccc2)c2ccc(OC(C)=O)cc2)cc1`, for which the Activity in [1] was 62; in assay [3] it was 108; in assay [7], 86; in assay [8], 140. For the same molecule, the T/C in assay [2] is 128%; in assay [5], 43.1%. The inhibition in assay [4] stood at 0%.

Regarding `CC(=O)Oc1ccc(C(=C(C)c2ccccc2)c2ccc(OC(C)=O)cc2)cc1`, the Activity worked out at 125 in assay [1], 83 in [3], 78 in assay [7] and 108 in assay [8]. The T/C stood at 120% in assay [2] and 0.3% in assay [5].

As to `CCC1(c2ccccc2)OC1(c1ccc(OC(C)=O)cc1)c1ccc(OC(C)=O)cc1` (stereo not drawn), the Activity in [1] stood at 2; in assay [3], 33; in [7] it was 60; in assay [8] it was 2. Further, the T/C amounted to 77.9% in assay [2] and 78.9% in assay [5]. Also, the inhibition in assay [9] was 0%; in assay [4], 23%; in assay [6] it was 5%.
